The source of these data is ChEMBL document CHEMBL1126126, “Development, synthesis, and biological evaluation of (-)-trans-(2S,5S)-2-[3-[(2-oxopropyl)sulfonyl]-4-n-propoxy-5-(3- hydroxypropoxy)-phenyl]-5-(3,4,5-trimethoxyphenyl)tetrahydrofuran, a potent orally active platelet-activating factor (PAF) antagonist and its water-soluble prodrug phosphate ester” (J Med Chem, 1992).

Values after ≈ are worked out from the molar mass of the structure shown. Active and inactive are the calls of the source. The rule behind the calls is not given here.

Data set [1] can be described thus: Water solubility at pH 6. In kind it is physicochemical. The essentials:
(§1)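 Compound combined with buffered solution at the stated pH, sonicated, shaken 1 h and filtered. Filtrate concentration measured by UV against standards of known concentration; reported in mg/mL.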

Data set [2] is described as follows: Water solubility at pH 5. Format: physicochemical. The essentials:
as §1

Data set [3] deals with T1, C5a anaphylatoxin chemotactic receptor 1 (Homo sapiens) (UniProt P21730).
T1 sequence (whole entry): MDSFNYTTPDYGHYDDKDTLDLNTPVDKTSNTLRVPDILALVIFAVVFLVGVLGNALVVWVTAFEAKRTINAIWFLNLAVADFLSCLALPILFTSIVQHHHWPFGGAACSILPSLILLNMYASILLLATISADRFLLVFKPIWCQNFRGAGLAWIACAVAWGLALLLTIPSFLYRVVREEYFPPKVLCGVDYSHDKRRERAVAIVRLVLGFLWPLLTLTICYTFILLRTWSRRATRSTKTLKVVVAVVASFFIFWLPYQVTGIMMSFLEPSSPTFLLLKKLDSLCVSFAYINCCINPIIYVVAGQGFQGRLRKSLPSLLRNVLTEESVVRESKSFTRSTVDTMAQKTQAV
As to the kind of experiment: (§2) Effect on uM; no effect.

For data set [4], the target named is T2, Cysteinyl leukotriene receptor 1 (Cavia porcellus) (UniProt Q2NNR5).
T2 sequence (whole entry): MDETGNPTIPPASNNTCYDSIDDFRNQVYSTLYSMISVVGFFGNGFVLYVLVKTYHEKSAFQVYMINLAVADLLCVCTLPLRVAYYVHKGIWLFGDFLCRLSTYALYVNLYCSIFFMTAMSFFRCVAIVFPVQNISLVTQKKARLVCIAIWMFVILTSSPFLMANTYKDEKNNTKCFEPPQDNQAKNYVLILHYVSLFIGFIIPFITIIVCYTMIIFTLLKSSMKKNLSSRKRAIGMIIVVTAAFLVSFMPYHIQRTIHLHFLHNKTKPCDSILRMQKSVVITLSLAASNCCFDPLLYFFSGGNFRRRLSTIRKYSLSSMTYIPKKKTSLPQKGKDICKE
The data set is described as §2.

Data set [5] addresses Leukotriene B4 receptor 1 (Homo sapiens) (UniProt Q15722). Described as §2.
For data set [6], the system named is Cavia porcellus. Briefly: In vivo inhibitory activity against PAF induced bronchoconstriction in female guinea pigs. In kind it is functional. Particulars: read-out: ID50 (the source's name).
Data set [7] concerns Cavia porcellus. Briefly: In vivo inhibitory activity against PAF induced bronchoconstriction in male guinea pigs. Format: functional. The following applies: read-out: ID50 (the source's name).
Data set [8] is filed under the species Homo sapiens. Briefly: Inhibitory activity against PAF-induced aggregation of human platelets suspended in buffer [washed platelets (WP)]. Format: functional.
Data set [9] has as its system Angiotensin II receptor (Oryctolagus cuniculus). Briefly: Effect on uM; no effect.
The species named for data set [10] is Homo sapiens. Briefly: Inhibitory activity against PAF-induced aggregation of human platelets suspended in plasma. In kind it is functional.
Data set [11] relates to Rattus norvegicus. As to the kind of experiment: Effect against PAF induced plasma level of N-acetyl-beta-D-glucosaminidase (NAGA) and plasma extravasation in male rat at a dose of 1 mg/kg by single administration after 6 hour. In kind it is functional.
The subject of data set [12] is Rattus norvegicus. Briefly: In vivo inhibitory activity against PAF induced plasma level of N-acetyl-beta-D-glucosaminidase (NAGA) and hematocrit (plasma extravasation) in male rat after p.o. administration. In kind it is functional. Particulars: po.
The target of data set [13] is Platelet-activating factor receptor (Homo sapiens, UniProt P25105). As to the kind of experiment: Inhibition of the binding of [3H]C18-Platelet activating factor to human platelet membrane preparation.
Chain of Platelet-activating factor receptor (P25105 whole entry): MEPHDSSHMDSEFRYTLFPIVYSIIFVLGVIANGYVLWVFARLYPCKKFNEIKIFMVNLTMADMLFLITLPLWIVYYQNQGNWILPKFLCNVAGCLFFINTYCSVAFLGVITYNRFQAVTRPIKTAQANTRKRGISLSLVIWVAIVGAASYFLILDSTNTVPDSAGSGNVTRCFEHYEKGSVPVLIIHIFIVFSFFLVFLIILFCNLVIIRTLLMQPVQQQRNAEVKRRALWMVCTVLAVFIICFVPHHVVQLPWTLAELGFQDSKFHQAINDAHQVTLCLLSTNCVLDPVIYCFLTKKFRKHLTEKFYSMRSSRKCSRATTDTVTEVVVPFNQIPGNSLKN
The test system of data set [14] is Rattus norvegicus. As to the kind of experiment: In vivo inhibitory activity against PAF induced plasma level of N-acetyl-beta-D-glucosaminidase (NAGA) and hematocrit (plasma extravasation) in female rat after p.o. administration. In kind it is functional. The following applies: po.
Data set [15] relates to Rattus norvegicus. Briefly: In vivo inhibitory activity against PAF induced plasma level of N-acetyl-beta-D-glucosaminidase (NAGA) and hematocrit (plasma extravasation) in male rat after i.v. administration. The following applies: iv. In kind it is functional.
Data set [16] can be described thus: Water solubility was determined. Format: ADME. The essentials: as §1
A short description of data set [17]: Water solubility at pH 7.4. Format: physicochemical. The essentials: as §1

Chain of Leukotriene B4 receptor 1 (Homo sapiens) (Q15722 whole entry): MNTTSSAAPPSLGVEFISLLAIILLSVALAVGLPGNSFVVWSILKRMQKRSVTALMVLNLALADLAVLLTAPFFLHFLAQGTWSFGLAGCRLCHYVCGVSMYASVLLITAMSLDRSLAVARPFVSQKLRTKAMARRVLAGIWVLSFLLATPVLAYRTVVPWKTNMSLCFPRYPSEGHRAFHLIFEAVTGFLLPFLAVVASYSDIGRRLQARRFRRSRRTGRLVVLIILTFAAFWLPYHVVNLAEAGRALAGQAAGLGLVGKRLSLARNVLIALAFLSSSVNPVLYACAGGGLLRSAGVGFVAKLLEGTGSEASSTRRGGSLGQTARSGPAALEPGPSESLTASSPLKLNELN

`CCCOc1c(OCCCn2ccnc2)cc([C@@H]2CC[C@@H](c3cc(OC)c(OC)c(OC)c3)O2)cc1S(=O)(=O)CC(C)=O`: the values for the solubility in data set [1] and in [2] were 800 µg/mL (≈ 1300 µM) and 5500 µg/mL (≈ 8920 µM), respectively. The inhibition result in data set [3], in data set [4] and in data set [5] was “inactive” each time.

Consider `CCCOc1c(OCCCN2CCOCC2)cc([C@@H]2CC[C@@H](c3cc(OC)c(OC)c(OC)c3)O2)cc1S(=O)(=O)CC(C)=O`, for which the solubility in data set [1] is 900 µg/mL (≈ 1420 µM); in data set [2] it was 5400 µg/mL (≈ 8490 µM). Moreover, the ED50 in the data set with Cavia porcellus [6] turned out to be 0.04 mg/kg; in the data set with Cavia porcellus [7] it was 0.06 mg/kg; in the data set on Rattus norvegicus [12], 0.15 mg/kg; in the data set with Rattus norvegicus [14], 0.2 mg/kg; in the data set on Rattus norvegicus [15] it was 0.037 mg/kg. Also, the half-inhibitory concentration (IC50) in the data set listed under Homo sapiens [8] worked out at 1 nM; in the data set filed under Homo sapiens [10], 19 nM; in [13], 2.5 nM. Further, the inhibition result in [9], in [3], in data set [4] and in [5] was “inactive” throughout. Further, the inhibition in vivo at 1 mg/kg in the data set with Rattus norvegicus [11] worked out at 60%.

As for `CCCOc1c(OCCCO)cc([C@@H]2CC[C@@H](c3cc(OC)c(OC)c(OC)c3)O2)cc1S(=O)(=O)CC(C)=O`, the solubility in data set [16] came out at 100 µg/mL (≈ 176 µM). Also, the inhibition result in [3], in [4] and in data set [5] was “inactive” each time.

The compound `CCCOc1c(OCCCOP(=O)([O-])O)cc([C@@H]2CC[C@@H](c3cc(OC)c(OC)c(OC)c3)O2)cc1S(=O)(=O)CC(C)=O.[K+]` showed a solubility in data set [17] greater than 30000 µg/mL. For the same compound, the inhibition entry in [3], in data set [4] and in data set [5] was “inactive” throughout.

Consider `CCCOc1c(OC)cc([C@@H]2CC[C@@H](c3cc(OC)c(OC)c(OC)c3)O2)cc1S(=O)(=O)CCO`, for which the ED50 in the data set with Cavia porcellus [7] stood at 0.19 mg/kg; in the data set on Rattus norvegicus [12] it was 2.3 mg/kg; in the data set on Rattus norvegicus [14], 0.1 mg/kg; in the data set with Rattus norvegicus [15] it was 0.1 mg/kg. For the same compound, inhibition in the data set filed under Homo sapiens [10] was half-maximal at 55 nM (IC50). In data set [16], this compound gave a solubility of 2 µg/mL (≈ 3.92 µM).

The compound `CCCOc1c(OC)cc([C@H]2CC[C@H](c3cc(OC)c(OC)c(OC)c3)O2)cc1S(C)(=O)=O` (single isomer, unassigned) displayed an IC50 in [13] of 9 nM.

The term solubility denotes the concentration that dissolves in the medium under given conditions. Read a high solubility as much dissolved substance. Broadly, the IC50 is the point on the concentration scale where inhibition reaches its midpoint. A higher IC50 goes with weaker potency. For orientation: inhibition in vivo means how much of the control response was suppressed.
